Published values collected from several papers.
Lines come from different studies, so protocols differ.
rep main protease: Replicase polyprotein 1ab, main protease (rep, Severe acute respiratory syndrome coronavirus 2, UniProt P0DTD1)
rep methyltransferase: Replicase polyprotein 1ab, methyltransferase (rep, Severe acute respiratory syndrome coronavirus 2, UniProt P0DTD1)

Structure (SMILES)	target	test	setting	quantity	result
CC1(C)O[C@@H]2C[C@H]3[C@@H]4C[C@H](F)C5=CC(=O)C=C[C@]5(C)[C@@]4(F)[C@@H](O)C[C@]3(C)[C@]2(C(=O)CO)O1	rep main protease	enzyme activity, inhibitor	–	IC50	69.1 µM
COc1ccc(OC)c(C(O)C(C)N)c1 (stereo not shown)	Alpha-1A adrenergic receptor (ADRA1A, Homo sapiens, UniProt P35348)	protein level, degrader, western blot	–	DC50	17.4 µM
O=C(O)c1cc(O)c(O)c(O)c1	rep main protease	enzyme activity, inhibitor	with preincubation	IC50	< 10 µM
C[C@@H]1CCO[C@H]2Cn3cc(C(=O)NCc4ccc(F)cc4F)c(=O)c(O)c3C(=O)N12	rep main protease	enzyme activity, inhibitor	–	IC50	49.4 µM
CCC(Sc1nnc2c(n1)[nH]c1ccccc12)C(=O)N1c2ccccc2Sc2ccccc21 (stereo not shown)	rep methyltransferase	enzyme activity, inhibitor	–	IC50	> 100 µM
O=C(N1CCC2(CC1)C[C@H](CN1CCCCS1(=O)=O)CCO2)C1(c2ccccc2)CCCC1	Replicase polyprotein 1ab, helicase (rep, Severe acute respiratory syndrome coronavirus 2, UniProt P0DTD1)	ATPase activity, inhibitor	–	IC50	> 100 µM
CCC1CC(c2ccc(C(=O)O)cc2)=NN1c1ccc(C#N)c(Cl)c1 (stereo not shown)	rep methyltransferase	enzyme activity, inhibitor	–	IC50	0.42 µM
O=C(O[C@@H]1Cc2c(O)cc(O)cc2O[C@@H]1c1ccc(O)c(O)c1)c1cc(O)c(O)c(O)c1	rep main protease	enzyme activity, inhibitor	with preincubation	IC50	< 10 µM
N#Cc1ccc(N2CCC(c3ccc(C(=O)O)cc3)=N2)cc1Cl	rep methyltransferase	enzyme activity, inhibitor	–	IC50	53.1 µM
Cc1c(O)cccc1C(=O)N[C@@H](CSc1ccccc1)[C@H](O)CN1C[C@H]2CCCC[C@H]2C[C@H]1C(=O)NC(C)(C)C	rep main protease	enzyme activity, inhibitor	–	IC50	28.8 µM
